In ChEMBL document CHEMBL5303300, “EUbOPEN Chemogenomics Library - Multiplex” (2023):
Where “and” joins values, the source holds several entries; their conditions need not be identical. Equal values may be shown once.

Columns and labels:
[1] = system: U2OS; test: Multiplex assay against U2OS; assay type: toxicity, cell-based; conditions: human, number of replicates 2
How it was run: (§1)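 Live cells were stained at seeding with Hoechst33342, BioTracker Green Microtubule Cytoskeleton Dye, MitoTracker Red and Annexin V Alexa Fluor 680, then imaged on a CQ1 microscope at 37°C and 5% CO2 after compound addition. CellPathfinder machine-learning gating split cells into Hoechst high-intensity objects or normal cells. Normal cells were split into healthy, pyknosed or fragmented nuclei, and pyknosed cells into mitotic or apoptotic. Tubulin, mitochondrial-mass and membrane-permeability phenotypes are per cents of healthy-nucleus cells.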

[2] = system: Fibroblast; test: Multiplex assay against human fibroblast; assay type: toxicity, cell-based; conditions: number of replicates 2; how it was run: as §1
[3] = 24 h, 10 µM, compound concentration 10 uM
[4] = 48 h, 1 µM, compound concentration 1 uM
[5] = 48 h, 10 µM, compound concentration 10 uM
[6] = 12 h, 1 µM, compound concentration 1 uM
[7] = 12 h, 10 µM, compound concentration 10 uM
[8] = 24 h, 1 µM, compound concentration 1 uM

COc1cc(OC)cc(C(=O)NNC(=O)Nc2cccc3ccccc23)c1
Population Apoptotic (%) [1, 3]: 34% and 30% | Population Fragmented Nuclei (%) [1, 3]: 5% and 6% | Population Healthy Nuclei (%) [1, 3]: 83% and 73% | Population Hoechst High Intensity Objects (%) [1, 3]: 0% | Population Membrane Permeable-Phenotype (%) [1, 3]: 0% and 4% | Population Mitochondria Different-Phenotype (%) [1, 3]: 0% and 4% | Population Mitotic Cells (%) [1, 3]: 65% and 69% | Population Normal (%) [1, 3]: 100% | Population Pyknosed Nuclei (%) [1, 3]: 11% and 20% | Population Tubulin-Different-Phenotype (%) [1, 3]: 81% and 50% | Population Apoptotic (%) [1, 4]: 64% and 50% | Population Fragmented Nuclei (%) [1, 4]: 3% and 6% | Population Healthy Nuclei (%) [1, 4]: 88% and 85% | Population Hoechst High Intensity Objects (%) [1, 4]: 0% | Population Membrane Permeable-Phenotype (%) [1, 4]: 0% and 4% | Population Mitochondria Different-Phenotype (%) [1, 4]: 0% and 4% | Population Mitotic Cells (%) [1, 4]: 35% and 50% | Population Normal (%) [1, 4]: 100% | Population Pyknosed Nuclei (%) [1, 4]: 7% and 8% | Population Tubulin-Different-Phenotype (%) [1, 4]: 92% and 47% | Population Apoptotic (%) [1, 5]: 60% and 63% | Population Fragmented Nuclei (%) [1, 5]: 5% and 2% | Population Healthy Nuclei (%) [1, 5]: 68% and 90% | Population Hoechst High Intensity Objects (%) [1, 5]: 2% and 0% | Population Membrane Permeable-Phenotype (%) [1, 5]: 3% and 1% | Population Mitochondria Different-Phenotype (%) [1, 5]: 4% and 0% | Population Mitotic Cells (%) [1, 5]: 39% and 36% | Population Normal (%) [1, 5]: 97% and 100% | Population Tubulin-Different-Phenotype (%) [1, 5]: 52% and 84% | Population Apoptotic (%) [2, 6]: 32% and 47% | Population Fragmented Nuclei (%) [2, 6]: 6% and 18% | Population Healthy Nuclei (%) [2, 6]: 77% and 72% | Population Hoechst High Intensity Objects (%) [2, 6]: 0% | Population Membrane Permeable-Phenotype (%) [2, 6]: 3% | Population Mitochondria Different-Phenotype (%) [2, 6]: 0% and 1% | Population Mitotic Cells (%) [2, 6]: 67% and 52% | Population Normal (%) [2, 6]: 100% | Population Pyknosed Nuclei (%) [2, 6]: 15% and 8% | Population Tubulin-Different-Phenotype (%) [2, 6]: 10% and 5% | Total Cell Count [2, 6]: 196 and 216 | Population Apoptotic (%) [2, 7]: 34% and 37% | Population Fragmented Nuclei (%) [2, 7]: 9% and 7% | Population Healthy Nuclei (%) [2, 7]: 70% and 85% | Population Hoechst High Intensity Objects (%) [2, 7]: 0% | Population Membrane Permeable-Phenotype (%) [2, 7]: 3% and 2% | Population Mitochondria Different-Phenotype (%) [2, 7]: 1% and 0% | Population Mitotic Cells (%) [2, 7]: 65% and 62% | Population Normal (%) [2, 7]: 100% | Population Pyknosed Nuclei (%) [2, 7]: 20% and 7% | Population Tubulin-Different-Phenotype (%) [2, 7]: 12% and 6% | Total Cell Count [2, 7]: 159 and 228 | Population Apoptotic (%) [2, 8]: 41% and 50% | Population Healthy Nuclei (%) [2, 8]: 87% and 76% | Population Hoechst High Intensity Objects (%) [2, 8]: 0% | Population Membrane Permeable-Phenotype (%) [2, 8]: 3% and 1% | Population Mitochondria Different-Phenotype (%) [2, 8]: 2% and 0% | Population Mitotic Cells (%) [2, 8]: 58% and 50% | Population Normal (%) [2, 8]: 100% | Population Pyknosed Nuclei (%) [2, 8]: 8% and 6% | Population Tubulin-Different-Phenotype (%) [2, 8]: 11% and 3% | Total Cell Count [2, 8]: 199 and 203 | Population Apoptotic (%) [2, 3]: 38% and 25% | Population Fragmented Nuclei (%) [2, 3]: 10% | Population Healthy Nuclei (%) [2, 3]: 77% and 85% | Population Hoechst High Intensity Objects (%) [2, 3]: 0% | Population Membrane Permeable-Phenotype (%) [2, 3]: 3% and 0% | Population Mitochondria Different-Phenotype (%) [2, 3]: 2% and 0% | Population Mitotic Cells (%) [2, 3]: 61% and 75% | Population Normal (%) [2, 3]: 100% and 99% | Population Pyknosed Nuclei (%) [2, 3]: 11% and 3% | Total Cell Count [2, 3]: 155 and 236 | Population Apoptotic (%) [2, 4]: 62% and 56% | Population Fragmented Nuclei (%) [2, 4]: 7% and 15% | Population Healthy Nuclei (%) [2, 4]: 88% and 78% | Population Hoechst High Intensity Objects (%) [2, 4]: 0% | Population Membrane Permeable-Phenotype (%) [2, 4]: 1% and 2% | Population Mitochondria Different-Phenotype (%) [2, 4]: 0% | Population Mitotic Cells (%) [2, 4]: 37% and 43% | Population Normal (%) [2, 4]: 100% | Population Pyknosed Nuclei (%) [2, 4]: 3% and 6% | Population Tubulin-Different-Phenotype (%) [2, 4]: 5% and 1% | Total Cell Count [2, 4]: 213 and 238 | Population Apoptotic (%) [2, 5]: 66% and 70% | Population Fragmented Nuclei (%) [2, 5]: 12% and 9% | Population Healthy Nuclei (%) [2, 5]: 82% and 86% | Population Hoechst High Intensity Objects (%) [2, 5]: 0% | Population Membrane Permeable-Phenotype (%) [2, 5]: 5% and 0% | Population Mitochondria Different-Phenotype (%) [2, 5]: 0% | Population Mitotic Cells (%) [2, 5]: 33% and 30% | Population Normal (%) [2, 5]: 99% | Population Pyknosed Nuclei (%) [2, 5]: 5% and 4% | Population Tubulin-Different-Phenotype (%) [2, 5]: 8% and 1% | Total Cell Count [2, 5]: 165 and 243
